The source made the active and inactive calls. The calls are words filed in the database; no cut-off is given here.
Tests used:
[1] = molecular target: T1, Estrogen receptor (Rattus norvegicus) (UniProt P06211+Q62986); test: Relative binding affinity (RBA) on estrogen receptor was measured by in vitro using cytosol from the immature rat uterus; assay type: protein assay
Summary of the method: (§1)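 Competitive displacement of [3H]estradiol from estrogen receptor. Incubation was 3 h at 25 °C. Nonspecific binding was defined with 1000 nM unlabeled estradiol. RBA = 100 × IC50(estradiol)/IC50(compound), with estradiol set at 100%.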

[2] = molecular target: T2, Estrogen receptor (Homo sapiens) (UniProt Q92731+P03372); test: Ability to inhibit E2-induced proliferation of ZR-75-1 cells at a dose of 1 uM; assay type: functional, cell-based
Summary of the method: (§2)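 ZR-75-1 cells (passages 90-96, kept in phenol-red-free RPMI-1640 with 10 nM E2) were plated at 10 000 cells/dish in SD medium (5% dextran-charcoal FBS, insulin) and allowed to adhere for 3 days. They were then treated for 9 days at 37 °C with compound (1 uM, ethanol vehicle 0.1%) plus E2 0.1 nM, with medium changed every 2-3 days. Read-out was DNA content. % inhibition = 100 − [(D−B)/(C−A)]×100. Done in triplicate.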

[3] = molecular target: T2, Estrogen receptor (Homo sapiens); test: Ability to stimulate the basal cell proliferation of ZR-75-1 cells at a dose of 1 uM; assay type: functional, cell-based
Summary of the method: (§3)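 ZR-75-1 cells were plated at 10 000 cells/dish in phenol-red-free SD medium (5% dextran-charcoal FBS) and allowed to adhere for 3 days. Compound was added at 1 uM without E2 (controls received 0.1% ethanol). Cells were incubated for 9 days at 37 °C with medium renewed every 2-3 days. Basal proliferation was read as DNA content (ng/dish). Done in triplicate.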

[4] = Compound was tested for percent inhibition of the Estradiol (E2) induced cell proliferation; set-up: concentration or dose not given beside the values
[5] = Antiestrogenic activity against Estradiol (E2) induced cell proliferation; set-up: concentration or dose not given beside the values
[6] = molecular target: T1, Estrogen receptor (Rattus norvegicus); test: Relative binding affinity (RBA) on estrogen receptor was measured by in vitro using cytosol from the immature rat uterus; N means no binding observed; assay type: protein assay; summary of the method: as §1
[7] = Percent inhibition of Estradiol (E2) induced cell proliferation; set-up: scale not given: the % may be the effect or the level left
[8] = tested on: ZR-75-1; test: (§4) Inhibition of E2-induced proliferation of ZR-75-1 cells at 1 uM; assay type: functional, Homo sapiens; summary of the method: as §2
[9] = tested on: ZR-75-1; test: as §4; assay type: functional, Homo sapiens; summary of the method: as §2; remark: listed apart in the source
[10] = tested on: ZR-75-1; test: Stimulation of basal cell proliferation of ZR-75-1 cells at 1 uM; assay type: functional, Homo sapiens; summary of the method: as §3

Structure (SMILES) | RBA [1] [%] | DNA content per dish (cell proliferation) ((ng of DNA) dish-1) [2] | Binding ((ng of DNA) dish-1) [3] | Activity [4] [%] | Activity [5] [%] | relative binding affinity (RBA) [6] | Activity [7] [%] | Binding [8] | Binding [9] | Binding [10]
CCCCN(C)C(=O)CCSC(Cc1ccc(O)cc1)c1ccc(OC)cc1 (stereo not drawn) | 0.01 | 902 | 684 |  | 66 |  |  |  |  | 
CCCCN(C)C(=O)CCSC(Cc1ccc(O)cc1)c1ccc(O)cc1 (stereo not drawn) | 0.01 | 2600 | 1890 | 40 |  |  |  |  |  | 
CCCCN(C)C(=O)CCCCCSC(Cc1ccc(O)cc1)c1ccc(O)cc1 (stereo not drawn) | 0.01 | 2050 | 1440 |  |  |  | 49 |  |  | 
CCCCN(C)C(=O)CCCCCCCSC(Cc1ccc(OC)cc1)c1ccc(OC)cc1 (stereo not drawn) |  | 1150 | 746 |  | 36 | inactive |  |  |  | 
CCCCN(C)C(=O)CCSC(Cc1ccc(OCc2ccccc2)cc1)c1ccc(OC)cc1 (stereo not drawn) |  | 1020 | 789 |  | 64 | inactive |  |  |  | 
CCCCN(C)C(=O)CCSC(Cc1ccc(OC)cc1)c1ccc(OC)cc1 (stereo not drawn) |  | 1010 | 741 |  | 57 | inactive |  |  |  | 
CCCCN(C)C(=O)CCCCCCCCCCSC(Cc1ccc(OCc2ccccc2)cc1)c1ccc(OC)cc1 (stereo not drawn) |  | 1120 | 749 |  | 42 |  |  |  |  | 
CCCCN(C)C(=O)CCCCCCCSC(Cc1ccc(OCc2ccccc2)cc1)c1ccc(OC)cc1 (stereo not drawn) |  | 1070 | 791 |  | 56 | inactive |  |  |  | 
CCCCN(C)C(=O)CCCCCCCCCCC1Cc2cc(O)ccc2[C@H]2CC[C@]3(C)[C@@H](O)[C@H](Cl)C[C@H]3[C@H]12 (stereo partly drawn) | 1.2 |  |  | 94 | 103 |  |  | 1403 (ng of DNA) dish-1 | 662 (ng of DNA) dish-1 | 679 (ng of DNA) dish-1

More lines, main results first:

RBA [1] [%] | DNA content per dish (cell proliferation) ((ng of DNA) dish-1) [2] | Binding ((ng of DNA) dish-1) [3] | Activity [4] [%] | Activity [5] [%] | relative binding affinity (RBA) [6] | Activity [7] [%] | Structure (SMILES) | Binding [8] | Binding [9] | Binding [10]
0.02 | 1280 | 839 | 31 |  |  |  | COc1ccc(C(Cc2ccc(O)cc2)SCCCCCCCCCCCO)cc1 (stereo not drawn) |  |  | 
0.05 | 915 | 698 |  | 66 |  |  | CCCCN(C)C(=O)CCCCCCCSC(Cc1ccc(O)cc1)c1ccc(OC)cc1 (stereo not drawn) |  |  | 
0.01 | 2070 | 1410 | 44 |  |  |  | CCCCN(C)C(=O)CCCCCCCSC(Cc1ccc(O)cc1)c1ccc(O)cc1 (stereo not drawn) |  |  | 
 | 1090 | 807 |  | 55 | inactive |  | CCCCN(C)C(=O)CCCCCCCCCCCSC(Cc1ccc(O)cc1)c1ccc(OC)cc1 (stereo not drawn) |  |  | 
 | 1350 | 800 |  | 13 | inactive |  | CCCCN(C)C(=O)CCCCCCCCCCCSC(Cc1ccc(OC)cc1)c1ccc(OC)cc1 (stereo not drawn) |  |  | 
 | 1100 | 725 |  | 41 | inactive |  | COc1ccc(C(Cc2ccc(OCc3ccccc3)cc2)SCCCCCCCCCCCO)cc1 (stereo not drawn) |  |  | 
0.02 | 2230 | 1540 | 42 |  |  |  | OCCCCCCCCCCCSC(Cc1ccc(O)cc1)c1ccc(O)cc1 (stereo not drawn) |  |  | 
0.01 | 1390 | 1150 | 80 |  |  |  | CCCCN(C)C(=O)CCCCCCCCCCSC(Cc1ccc(O)cc1)c1ccc(O)cc1 (stereo not drawn) |  |  | 
 | 1320 | 733 |  | 8 | inactive |  | CCCCN(C)C(=O)CCCCCCCCCCSC(Cc1ccc(O)cc1)c1ccc(OC)cc1 (stereo not drawn) |  |  | 

— ChEMBL document CHEMBL1127816, “Synthesis and antiestrogenic activity of diaryl thioether derivatives” (1994)
